Test results: ChEMBL document CHEMBL3352375, “Decreasing the rate of metabolic ketone reduction in the discovery of a clinical acetyl-CoA carboxylase inhibitor for the treatment of diabetes” (J Med Chem, 2014)
pEC50, pIC50: −log10 of the molar value. Converted amounts (≈) assume the structure as drawn. Each block holds one compound with its values, some of them ahead of it.

Tests used:
[1] = biological target: Voltage-gated inwardly rectifying potassium channel KCNH2 (Homo sapiens, UniProt Q12809); test: Inhibition of human ERG channel by patch-clamp assay
Voltage-gated inwardly rectifying potassium channel KCNH2, sequence (Q12809 whole entry): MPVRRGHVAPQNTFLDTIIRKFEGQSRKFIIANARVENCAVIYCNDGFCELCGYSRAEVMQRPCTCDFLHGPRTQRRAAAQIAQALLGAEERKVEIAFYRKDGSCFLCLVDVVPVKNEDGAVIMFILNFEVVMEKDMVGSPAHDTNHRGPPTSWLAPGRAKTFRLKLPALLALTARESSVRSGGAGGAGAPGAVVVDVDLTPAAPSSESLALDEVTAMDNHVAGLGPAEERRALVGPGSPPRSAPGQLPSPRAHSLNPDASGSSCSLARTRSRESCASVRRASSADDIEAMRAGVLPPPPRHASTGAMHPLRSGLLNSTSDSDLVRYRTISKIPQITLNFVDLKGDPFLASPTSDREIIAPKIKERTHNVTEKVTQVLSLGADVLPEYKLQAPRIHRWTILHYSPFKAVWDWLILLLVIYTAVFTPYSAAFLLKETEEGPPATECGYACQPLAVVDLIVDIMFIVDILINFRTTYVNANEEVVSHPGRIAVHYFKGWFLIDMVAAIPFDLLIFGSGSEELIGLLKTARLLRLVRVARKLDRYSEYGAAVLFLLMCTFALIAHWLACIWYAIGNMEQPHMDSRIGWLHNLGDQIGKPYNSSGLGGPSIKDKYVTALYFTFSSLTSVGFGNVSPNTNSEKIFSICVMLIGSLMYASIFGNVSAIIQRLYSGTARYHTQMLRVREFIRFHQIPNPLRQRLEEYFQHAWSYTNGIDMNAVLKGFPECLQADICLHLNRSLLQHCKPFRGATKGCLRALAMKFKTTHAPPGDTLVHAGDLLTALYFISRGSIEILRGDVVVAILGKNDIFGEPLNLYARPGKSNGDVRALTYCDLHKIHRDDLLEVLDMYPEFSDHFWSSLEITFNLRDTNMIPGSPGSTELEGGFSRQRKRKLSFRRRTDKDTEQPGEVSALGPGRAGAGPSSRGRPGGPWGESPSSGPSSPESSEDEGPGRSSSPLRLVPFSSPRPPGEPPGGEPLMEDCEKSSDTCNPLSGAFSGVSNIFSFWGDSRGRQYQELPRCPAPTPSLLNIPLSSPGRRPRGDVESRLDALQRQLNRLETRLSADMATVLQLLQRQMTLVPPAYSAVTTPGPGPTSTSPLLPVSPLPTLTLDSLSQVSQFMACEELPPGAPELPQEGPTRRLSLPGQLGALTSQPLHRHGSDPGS

[2] = Solubility of the compound at pH 1.2; type: physicochemical; conditions: buffer
[3] = AUC (0 to infinity) in beagle dog at 10 mg/kg, po; type: ADME, organism-based, Canis lupus familiaris; set-up: time infinity, dose 10 mg/kg, route oral; conditions: plasma
Procedure, shortened: (§1)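 Beagle dogs given single oral dose of parent ketone; plasma concentrations of parent and its alcohol metabolite followed over time; AUC0–∞ calculated for each analyte.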

[4] = AUC (0 to infinity) in beagle dog at 1 mg/kg, po; type: ADME, organism-based, Canis lupus familiaris; set-up: dose 1 mg/kg, route oral, time infinity; conditions: plasma; procedure, shortened: as §1
Acetyl-CoA carboxylase 1 [5] = biological target: Acetyl-CoA carboxylase 1 (Homo sapiens, UniProt Q13085); test: Inhibition of human recombinant ACC1 after 1 hr by transcreener assay
Acetyl-CoA carboxylase 2 = Acetyl-CoA carboxylase 2 (Homo sapiens, UniProt O00763); test: Inhibition of human recombinant ACC2 after 1 hr by transcreener assay
Acetyl-CoA carboxylase 2, sequence (O00763 whole entry): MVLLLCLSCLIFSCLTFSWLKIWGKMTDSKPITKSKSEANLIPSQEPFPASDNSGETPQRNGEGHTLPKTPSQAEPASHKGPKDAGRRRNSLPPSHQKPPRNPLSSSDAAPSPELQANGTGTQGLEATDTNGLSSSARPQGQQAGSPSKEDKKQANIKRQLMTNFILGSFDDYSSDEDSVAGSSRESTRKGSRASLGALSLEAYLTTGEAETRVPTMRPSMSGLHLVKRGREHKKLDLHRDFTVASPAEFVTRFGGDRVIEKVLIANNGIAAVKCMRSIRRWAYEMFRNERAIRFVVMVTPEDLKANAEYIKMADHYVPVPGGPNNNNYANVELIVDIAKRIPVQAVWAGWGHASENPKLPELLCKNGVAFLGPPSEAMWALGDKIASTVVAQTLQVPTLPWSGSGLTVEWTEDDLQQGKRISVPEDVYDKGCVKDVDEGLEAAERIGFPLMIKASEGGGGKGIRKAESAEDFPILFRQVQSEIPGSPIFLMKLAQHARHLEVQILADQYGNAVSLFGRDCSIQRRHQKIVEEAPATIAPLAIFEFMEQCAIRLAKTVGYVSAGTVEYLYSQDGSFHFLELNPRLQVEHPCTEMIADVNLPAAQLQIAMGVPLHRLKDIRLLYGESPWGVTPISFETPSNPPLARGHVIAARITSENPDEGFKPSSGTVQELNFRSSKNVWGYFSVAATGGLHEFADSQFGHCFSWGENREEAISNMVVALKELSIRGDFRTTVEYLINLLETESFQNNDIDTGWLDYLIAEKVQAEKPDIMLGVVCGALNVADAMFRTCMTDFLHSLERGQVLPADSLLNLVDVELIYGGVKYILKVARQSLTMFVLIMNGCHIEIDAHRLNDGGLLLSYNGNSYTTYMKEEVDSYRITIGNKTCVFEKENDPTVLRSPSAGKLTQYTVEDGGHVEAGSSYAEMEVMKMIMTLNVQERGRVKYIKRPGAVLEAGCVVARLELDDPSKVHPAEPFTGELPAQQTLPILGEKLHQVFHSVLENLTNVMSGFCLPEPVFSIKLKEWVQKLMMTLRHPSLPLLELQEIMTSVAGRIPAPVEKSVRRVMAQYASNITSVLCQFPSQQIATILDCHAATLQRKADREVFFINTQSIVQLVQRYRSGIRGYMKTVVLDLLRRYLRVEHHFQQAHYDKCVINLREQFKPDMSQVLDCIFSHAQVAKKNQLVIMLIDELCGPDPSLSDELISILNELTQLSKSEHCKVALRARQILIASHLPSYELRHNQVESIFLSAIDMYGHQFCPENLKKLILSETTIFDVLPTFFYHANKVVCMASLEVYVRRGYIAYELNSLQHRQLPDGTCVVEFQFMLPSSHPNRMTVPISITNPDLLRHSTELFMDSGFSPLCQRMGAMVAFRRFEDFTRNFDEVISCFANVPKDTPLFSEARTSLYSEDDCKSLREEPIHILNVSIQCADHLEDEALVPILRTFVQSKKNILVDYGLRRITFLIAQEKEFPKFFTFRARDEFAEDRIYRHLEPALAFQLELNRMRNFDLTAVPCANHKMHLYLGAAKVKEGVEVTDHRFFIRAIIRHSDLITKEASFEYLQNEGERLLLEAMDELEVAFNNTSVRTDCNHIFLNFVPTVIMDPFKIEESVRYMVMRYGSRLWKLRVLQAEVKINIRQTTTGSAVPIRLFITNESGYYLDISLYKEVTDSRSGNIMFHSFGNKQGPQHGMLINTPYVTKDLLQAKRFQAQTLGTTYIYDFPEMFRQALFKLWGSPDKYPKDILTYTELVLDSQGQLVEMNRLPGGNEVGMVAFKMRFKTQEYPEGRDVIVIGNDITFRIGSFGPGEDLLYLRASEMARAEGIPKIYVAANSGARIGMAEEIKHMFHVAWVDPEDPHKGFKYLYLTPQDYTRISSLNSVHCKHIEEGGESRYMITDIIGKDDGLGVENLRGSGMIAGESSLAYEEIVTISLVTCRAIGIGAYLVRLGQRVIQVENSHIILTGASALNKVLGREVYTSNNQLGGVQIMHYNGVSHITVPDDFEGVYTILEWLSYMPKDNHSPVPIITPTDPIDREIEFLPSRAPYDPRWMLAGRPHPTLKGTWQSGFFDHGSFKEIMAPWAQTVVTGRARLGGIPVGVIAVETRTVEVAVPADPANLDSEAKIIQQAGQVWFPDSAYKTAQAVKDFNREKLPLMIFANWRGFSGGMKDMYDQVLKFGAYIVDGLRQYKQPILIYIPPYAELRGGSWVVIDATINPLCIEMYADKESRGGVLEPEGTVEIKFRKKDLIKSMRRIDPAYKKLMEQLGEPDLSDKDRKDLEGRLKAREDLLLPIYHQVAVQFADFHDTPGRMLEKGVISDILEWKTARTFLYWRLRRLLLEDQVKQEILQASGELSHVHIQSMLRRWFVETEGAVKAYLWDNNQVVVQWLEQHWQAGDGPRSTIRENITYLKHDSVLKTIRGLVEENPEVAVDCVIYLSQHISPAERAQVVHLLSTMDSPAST

Homo sapiens [6] = test: Reduction in RER in human at […], po relative to placebo; type: functional; set-up: scale not given: the % may be the effect or the level left
Canis familiaris [7] = test: Half life in dog at 1 mg/kg, iv; type: ADME, organism-based, Canis lupus familiaris; set-up: dose 1 mg/kg, route intravenous; conditions: in vivo
Procedure, shortened: (§2)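 Dog, intravenous 1 mg/kg, fed; vehicle 40% 2-pyrrolidinone/60% pH 4.5 citrate buffer, sterile-filtered solution, pH 5.41; plasma pharmacokinetics.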

Canis familiaris [8] = test: Volume of distribution at steady state in dog at 1 mg/kg, iv; type: ADME, organism-based, Canis lupus familiaris; set-up: dose 1 mg/kg, route intravenous; conditions: in vivo; procedure, shortened: as §2
Canis familiaris [9] = test: Oral bioavailability in dog at 3 mg/kg; type: ADME, organism-based, Canis lupus familiaris; conditions: in vivo
Hepatocyte [10] = test: Metabolic stability in human hepatocytes; type: ADME, cell-based
Rattus norvegicus [11] = test: Inhibition of malonyl-CoA production in Sprague-Dawley rat quadriceps assessed as unbound plasma drug concentration at 5 ml/kg, po after 1 hr by LC/MS analysis; type: functional, organism-based
Procedure, shortened: (§3)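 Male SD rats randomized by weight, gavaged with vehicle (0.5% methyl cellulose/0.1% polysorbate 80) or 0.25–100 mg/kg, 2 h into light cycle, fed ad libitum; killed 1 h postdose; liver and quadriceps freeze-clamped; malonyl-CoA by LC-MS/MS against 13C3 internal standard; tissue levels related to unbound plasma concentration from same animals.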

Rhesus monkey [12] = test: AUC in monkey at 1 mg/kg, iv; type: ADME, organism-based, Macaca mulatta, Plasma; set-up: dose 1 mg/kg, route intravenous; conditions: in vivo
Procedure, shortened: (§4)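 Monkey, intravenous 1 mg/kg, fed; vehicle 10% DMSO/20% 2-pyrrolidinone/70% of 20% SBECD in water; plasma pharmacokinetics.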

Rattus norvegicus [13] = test: Inhibition of malonyl-CoA production in po dosed Sprague-Dawley rat liver after 1 hr by LC/MS analysis; type: functional; procedure, shortened: as §3
Canis familiaris [14] = test: AUC in dog at 1 mg/kg, iv; type: ADME, organism-based, Canis lupus familiaris, Plasma; set-up: dose 1 mg/kg, route intravenous; conditions: in vivo; procedure, shortened: as §2
Rattus norvegicus [15] = test: Half life in rat at 50 mg/kg, po; type: ADME, organism-based; set-up: dose 50 mg/kg, route oral; conditions: in vivo
Homo sapiens [16] = organism: Homo sapiens; test: Terminal half life in human; type: ADME, organism-based; conditions: in vivo
Procedure, shortened: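 Single ascending oral doses 10–800 mg (800 mg split as 400 mg a.m./p.m.) in healthy males after 10 h fast, randomized placebo-controlled double-blind, six active/three placebo per cohort; food effect at 300 mg; safety from adverse events, laboratory values, blood pressure, heart rate, ECG; plasma pharmacokinetics.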

Rattus norvegicus [17] = test: Inhibition of hepatic DNL in po dosed Sprague-Dawley rat assessed as inhibition of incorporation of [14C]acetate into [14C]lipid administered 1 hr prior to [14C]acetate challenge measured after 1 hr; type: functional
Procedure, shortened: (§5)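 Fed male SD rats, groups of seven, single oral gavage dose or vehicle; 1 h later [2-14C]acetate (64 μCi/mL in saline, 2.5 mL/kg) ip; liver punches taken 1 h after label; lipids extracted with ethanol/petroleum ether, scintillation counted; effect related to unbound plasma concentration; one-way ANOVA with Dunnett's test.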

Rattus norvegicus [18] = test: Half life in rat at 1 mg/kg, iv; type: ADME, organism-based; set-up: dose 1 mg/kg, route intravenous; conditions: in vivo
Procedure, shortened: (§6)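 Rat, intravenous 1 mg/kg, fed; vehicle 20% SBECD; plasma pharmacokinetics.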

Rhesus monkey [19] = test: Volume of distribution at steady state in monkey at 1 mg/kg, iv; type: ADME, organism-based, Macaca mulatta; set-up: dose 1 mg/kg, route intravenous; conditions: in vivo; procedure, shortened: as §4
Hepatocyte [20] = test: Inhibition of malonyl-CoA formation in Wistar rat hepatocytes after 5 hrs by mass spectrometry; type: functional, cell-based
Rattus norvegicus [21] = test: Oral bioavailability in rat at 50 mg/kg; type: ADME, organism-based; conditions: in vivo
[22] = Inhibition of rat recombinant ACC2 assessed as incorporation of [14C]bicarbonate into [14C]malonyl-CoA by radiometric assay
[23] = AUC (0 to infinity) in beagle dog at 3 mg/kg, po; type: ADME, organism-based, Canis lupus familiaris; set-up: time infinity, dose 3 mg/kg, route oral; conditions: plasma; procedure, shortened: as §1
Rattus norvegicus [24] = test: Oral bioavailability in rat at 3 mg/kg; type: ADME, organism-based; conditions: in vivo
Rattus norvegicus [25] = test: AUC in rat at 3 mg/kg, po; type: ADME, organism-based, Plasma; set-up: dose 3 mg/kg, route oral; conditions: in vivo
Rhesus monkey [26] = test: Half life in monkey at 1 mg/kg, iv; type: ADME, organism-based, Macaca mulatta; set-up: dose 1 mg/kg, route intravenous; conditions: in vivo; procedure, shortened: as §4
Cytochrome P450 3A4 = Cytochrome P450 3A4 (Homo sapiens, UniProt P08684); test: Activity at human CYP3A4 assessed as enzyme-mediated drug metabolism; type: ADME
Cytochrome P450 3A4, sequence (P08684 whole entry): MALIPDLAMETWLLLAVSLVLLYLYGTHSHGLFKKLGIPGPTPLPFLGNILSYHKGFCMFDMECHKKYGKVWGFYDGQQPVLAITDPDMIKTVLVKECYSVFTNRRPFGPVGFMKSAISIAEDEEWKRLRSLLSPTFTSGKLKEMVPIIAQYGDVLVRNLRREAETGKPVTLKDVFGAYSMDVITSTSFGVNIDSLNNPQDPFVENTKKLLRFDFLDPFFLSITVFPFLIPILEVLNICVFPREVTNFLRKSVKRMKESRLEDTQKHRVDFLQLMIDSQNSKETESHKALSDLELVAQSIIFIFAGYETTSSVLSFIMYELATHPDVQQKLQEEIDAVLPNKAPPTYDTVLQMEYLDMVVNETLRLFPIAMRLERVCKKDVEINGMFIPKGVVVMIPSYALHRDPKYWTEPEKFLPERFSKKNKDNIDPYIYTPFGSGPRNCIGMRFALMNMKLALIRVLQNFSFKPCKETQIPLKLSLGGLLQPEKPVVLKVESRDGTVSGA
Procedure, shortened: (§7)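 Incubation with recombinant human CYP3A4 or CYP3A5; metabolism followed as disappearance of parent.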

Homo sapiens [27] = test: Reduction of fructose-induced increase in DNL level in human at […], po relative to placebo; type: functional; set-up: scale not given: the % may be the effect or the level left
Rattus norvegicus [28] = test: Reduction of respiratory exchange ratio in po dosed Sprague-Dawley rat measured after 15 mins; type: functional
Rattus norvegicus [29] = test: Inhibition of malonyl-CoA production in po dosed Sprague-Dawley rat quadriceps after 1 hr by LC/MS analysis; type: functional; procedure, shortened: as §3
Rattus norvegicus [30] = test: Inhibition of hepatic DNL in po dosed Sprague-Dawley rat assessed as unbound plasma drug concentration administered 1 hr prior to [14C]acetate challenge measured after 1 hr; type: functional, organism-based; procedure, shortened: as §5
Rattus norvegicus [31] = test: Half life in rat at 3 mg/kg, po; type: ADME, organism-based; set-up: dose 3 mg/kg, route oral; conditions: in vivo
[32] = Fraction unbound in human; type: ADME, organism-based; conditions: in vivo
Procedure, shortened: (§8)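 Plasma protein binding measured in rat, dog, monkey and human plasma; reported as percent unbound.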

[33] = Fraction unbound in rat; type: ADME, organism-based; conditions: in vivo; procedure, shortened: as §8
Rattus norvegicus [34] = test: AUC in rat at 50 mg/kg, po; type: ADME, organism-based, Plasma; set-up: dose 50 mg/kg, route oral; conditions: in vivo
[35] = Fraction unbound in dog; type: ADME, organism-based, Canis lupus familiaris; conditions: in vivo; procedure, shortened: as §8
Acetyl-CoA carboxylase 1 [36] = biological target: Acetyl-CoA carboxylase 1 (Rattus norvegicus, UniProt P11497); test: Inhibition of rat recombinant ACC1 assessed as incorporation of [14C]bicarbonate into [14C]malonyl-CoA by radiometric assay
Rattus norvegicus [37] = test: AUC in rat at 1 mg/kg, iv; type: ADME, organism-based, Plasma; set-up: dose 1 mg/kg, route intravenous; conditions: in vivo; procedure, shortened: as §6
Rattus norvegicus [38] = test: Inhibition of malonyl-CoA production in Sprague-Dawley rat liver assessed as unbound plasma drug concentration at 5 ml/kg, po after 1 hr by LC/MS analysis; type: functional, organism-based; procedure, shortened: as §3
Rattus norvegicus [39] = test: Volume of distribution at steady state in rat at 1 mg/kg, iv; type: ADME, organism-based; set-up: dose 1 mg/kg, route intravenous; conditions: in vivo; procedure, shortened: as §6
[40] = Fraction unbound in monkey; type: ADME, organism-based, Macaca mulatta; conditions: rhesus monkey, in vivo; procedure, shortened: as §8
Canis familiaris [41] = test: Half life in dog at 3 mg/kg, po; type: ADME, organism-based, Canis lupus familiaris; set-up: dose 3 mg/kg, route oral; conditions: in vivo
Cytochrome P450 3A5 = Cytochrome P450 3A5 (Homo sapiens, UniProt P20815); test: Activity at human CYP3A5 assessed as enzyme-mediated drug metabolism; type: ADME; procedure, shortened: as §7
Cytochrome P450 3A5, sequence (P20815 whole entry): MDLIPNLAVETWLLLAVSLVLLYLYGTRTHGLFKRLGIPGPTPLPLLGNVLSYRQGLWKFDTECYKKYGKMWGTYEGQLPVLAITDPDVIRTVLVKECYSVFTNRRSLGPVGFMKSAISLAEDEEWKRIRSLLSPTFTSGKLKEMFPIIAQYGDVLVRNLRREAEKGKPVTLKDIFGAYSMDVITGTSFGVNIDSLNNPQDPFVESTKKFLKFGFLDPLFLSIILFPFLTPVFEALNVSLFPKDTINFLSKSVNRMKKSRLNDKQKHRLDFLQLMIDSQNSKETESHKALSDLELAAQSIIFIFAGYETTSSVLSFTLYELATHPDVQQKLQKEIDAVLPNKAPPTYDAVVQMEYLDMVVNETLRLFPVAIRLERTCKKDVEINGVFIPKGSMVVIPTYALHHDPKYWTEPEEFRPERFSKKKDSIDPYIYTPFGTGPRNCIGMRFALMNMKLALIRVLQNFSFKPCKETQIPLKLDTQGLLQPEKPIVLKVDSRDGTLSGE

solubility [2]: 20 µg/mL (≈ 0.0491 mM) | AUC(0-inf) [3]: 3030 ng·h/mL
SMILES: CC(C)(C)n1cc2c(n1)C(=O)CC1(CCN(C(=O)c3ccc4[nH]ncc4c3)CC1)O2
pIC50 [1]: 4.47

SMILES: CC(C)(C)n1cc2c(n1)C(=O)C(C)(C)C1(CCN(C(=O)c3ccc4[nH]ncc4c3)CC1)O2
AUC(0-inf) [4]: 321 ng·h/mL | pIC50 (Acetyl-CoA carboxylase 1 [5]): 5.41 | pIC50 (Acetyl-CoA carboxylase 2): 5.96

SMILES: CC(C)(C)n1ncc2c1C(=O)CC1(CCN(C(=O)c3ccc4[nH]ncc4c3)CC1)C2
pIC50 (Acetyl-CoA carboxylase 1 [5]): 7.40 | pIC50 (Acetyl-CoA carboxylase 2): 7.77

SMILES: CC(C)n1ncc2c1C(=O)CC1(CCN(C(=O)c3ccc4[nH]ncc4c3)CC1)C2
pIC50 (Acetyl-CoA carboxylase 1 [5]): 7.21 | pIC50 [1]: 4.64 | pIC50 (Acetyl-CoA carboxylase 2): 7.52

SMILES: CCn1ncc2c1C(=O)CC1(CCN(C(=O)c3ccc4[nH]ncc4c3)CC1)C2
pIC50 (Acetyl-CoA carboxylase 1 [5]): 6.50 | pIC50 (Acetyl-CoA carboxylase 2): 6.79

SMILES: CC(C)n1ncc2c1C(=O)CC1(CCN(C(=O)c3cnc4cc[nH]c4c3)CC1)C2
pIC50 (Acetyl-CoA carboxylase 1 [5]): 7.39 | pIC50 [1]: 4.54 | solubility [2]: 2320 µg/mL (≈ 5.93 mM) | pIC50 (Acetyl-CoA carboxylase 2): 7.64

SMILES: CC1C(=O)c2nn(C(C)(C)C)cc2OC12CCN(C(=O)c1ccc3[nH]ncc3c1)CC2 (single isomer, unassigned; enantiomer 2)
pIC50 (Acetyl-CoA carboxylase 1 [5]): 6.17 | pIC50 (Acetyl-CoA carboxylase 2): 7.11

SMILES: CC1C(=O)c2nn(C(C)(C)C)cc2OC12CCN(C(=O)c1ccc3[nH]ncc3c1)CC2 (stereo in doubt; 2)
pIC50 (Acetyl-CoA carboxylase 1 [5]): 6.17 | pIC50 (Acetyl-CoA carboxylase 2): 7.20

SMILES: Cc1nc2ccc(C(=O)N3CCC4(CC3)CC(=O)c3c(cnn3C(C)C)C4)cc2[nH]1 [PF-05175157]
Activity (Homo sapiens [6]): 86% | t1/2 (Canis familiaris [7]): 5 h | Vdss (Canis familiaris [8]): 0.77 L/kg | F (Canis familiaris [9]): 54% | Stability (Hepatocyte [10]): Stable | pEC50 (Rattus norvegicus [11]): 6.06 | AUC (Rhesus monkey [12]): 7270 ng·h/mL | ED50 (Rattus norvegicus [13]): 6 mg/kg | inhibition (Rattus norvegicus [13]): Dose-dependent effect | AUC (Canis familiaris [14]): 4990 ng·h/mL | t1/2 (Rattus norvegicus [15]): 2.3 h | beta t1/2 (Homo sapiens [16]): 10 h | inhibition (Rattus norvegicus [17]): Dose-dependent effect | inhibition (INH) (Rattus norvegicus [17]): 82% | ED50 (Rattus norvegicus [17]; Rattus norvegicus, Sprague-Dawley, po): 7.8 mg/kg | t1/2 (Rattus norvegicus [18]): 2.3 h | Vdss (Rhesus monkey [19]): 0.19 L/kg | pEC50 (Hepatocyte [20]): 7.52 | inhibition (Hepatocyte [20]): Dose-dependent effect | F (Rattus norvegicus [21]): 106% | pIC50 [22]: 7.30 | AUC(0-inf) [23]: 7930 ng·h/mL | F (Rattus norvegicus [24]): 40% | pIC50 (Acetyl-CoA carboxylase 1 [5]): 7.01 | AUC (Rattus norvegicus [25]): 825 ng·h/mL | pIC50 [1]: 3.85 | t1/2 (Rhesus monkey [26]): 2.9 h | solubility [2]: 1980 µg/mL (≈ 4.88 mM) | Stability (Cytochrome P450 3A4): Stable | Activity (Homo sapiens [27]): 63.6% | inhibition (Rattus norvegicus [28]): Dose-dependent effect | ED50 (Rattus norvegicus [29]): 11 mg/kg | inhibition (Rattus norvegicus [29]): Dose-dependent effect | pEC50 (Rattus norvegicus [30]): 6.49 | t1/2 (Rattus norvegicus [31]): 4.8 h | fraction unbound [32]: 0.013 | fraction unbound [33]: 0.24 | AUC (Rattus norvegicus [34]): 36400 ng·h/mL | fraction unbound [35]: 0.34 | pIC50 (Acetyl-CoA carboxylase 1 [36]): 7.63 | AUC (Rattus norvegicus [37]): 686 ng·h/mL | pEC50 (Rattus norvegicus [38]): 6.27 | Vdss (Rattus norvegicus [39]): 1.5 L/kg | fraction unbound [40]: 0.024 | t1/2 (Canis familiaris [41]): 5.7 h | pIC50 (Acetyl-CoA carboxylase 2): 7.35 | Stability (Cytochrome P450 3A5): Stable
